# Assay results from different studies.
# Each line is one published result; the experiments were not run side by side.
# Target: Serine/threonine-protein kinase ICK (CILK1, Homo sapiens, UniProt Q9UPZ9)
# Residues used in one study (Q9UPZ9 1-632): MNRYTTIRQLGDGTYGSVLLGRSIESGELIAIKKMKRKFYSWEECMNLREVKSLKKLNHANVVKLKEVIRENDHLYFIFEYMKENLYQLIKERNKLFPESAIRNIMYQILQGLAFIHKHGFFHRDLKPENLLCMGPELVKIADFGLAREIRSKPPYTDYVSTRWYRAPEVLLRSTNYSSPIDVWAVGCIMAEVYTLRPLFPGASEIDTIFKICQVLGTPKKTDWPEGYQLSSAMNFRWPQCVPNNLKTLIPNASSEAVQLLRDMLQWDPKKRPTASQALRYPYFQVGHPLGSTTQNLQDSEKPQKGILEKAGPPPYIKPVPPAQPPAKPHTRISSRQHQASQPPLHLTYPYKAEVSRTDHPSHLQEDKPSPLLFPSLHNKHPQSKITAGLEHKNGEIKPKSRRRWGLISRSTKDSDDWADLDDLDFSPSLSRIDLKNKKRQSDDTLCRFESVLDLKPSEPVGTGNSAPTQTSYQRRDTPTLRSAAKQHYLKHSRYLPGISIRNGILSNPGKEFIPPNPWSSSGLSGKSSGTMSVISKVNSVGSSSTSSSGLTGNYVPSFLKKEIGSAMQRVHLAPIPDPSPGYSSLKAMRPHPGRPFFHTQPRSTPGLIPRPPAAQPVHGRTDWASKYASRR
SMILES,assay,conditions,remaining binding [%]
C[C@@H]1CCN(c2nccc(-c3cnn4ncccc34)n2)C1,binding,1 µM,58
COc1ncc2cc3ccccc3nc2c1C#N,"binding, competition with immobilised ligand",5 µM,90
Cc1cnc(Nc2ccc(C(=O)N3CCC(N4CCCC4)CC3)cc2)nc1-c1cc2ccccc2s1,"binding, competition with immobilised ligand",1 µM,64
CS(=O)(=O)NCC[C@H](NC(=O)c1cncc2c1cnn2-c1ccc(F)cc1)c1ccnc(S(C)(=O)=O)c1,"binding, competition with immobilised ligand",1 µM,100
COc1ccnn2ncc(-c3ccnc(N(C)C)n3)c12,binding,1 µM,74
Nc1cnc(N2CCc3cc(S(=O)(=O)Nc4c(F)cc(Cl)cc4F)cc(N4CCCC4=O)c32)nc1,"cell-free assay, competition with immobilised ligand",1 µM,80
Cc1cnn2ncc(-c3ccnc(N(C)C)n3)c2c1,binding,1 µM,82
O=C(c1ccc(Nc2ncc(Cl)c(-c3ccc(Cl)s3)n2)cc1)N1CCC(N2CCCC2)CC1,"binding, competition with immobilised ligand",1 µM,32
Nc1ncc2c(n1)-c1c([nH]c3ccc(C#CC4CC4)cc13)CCCC2,"binding, competition with immobilised ligand",1 µM,98
c1cnn2ncc(-c3ccnc(N4CCC45COC5)n3)c2c1,binding,1 µM,69
C[C@@H](c1ccc(-n2cnc3c(N)ncnc32)cc1)N1CCc2nn(C)c(Cc3ccccc3)c2C1=O,"binding, competition with immobilised ligand",0.1 µM,48
CN(CCCC(F)(F)F)c1nccc(-c2cnn3ncccc23)n1,binding,1 µM,100
CNC(=O)[C@@H]1CC[C@@H](n2c(-c3ccc4cnccc4c3)nc3ccc(C(=O)NCc4cccc(C(N)=O)c4)cc32)C1,"binding, competition with immobilised ligand",1 µM,100
COc1cccc(CNC(=O)c2nc3scc(COCc4ccc(C(=O)O)cc4)c3c(=O)[nH]2)c1,"cell-free assay, competition with immobilised ligand",1 µM,66.1
CN(C)c1ncc(F)c(-c2cnn3ncccc23)n1,binding,1 µM,89
CN([C@@H]1CCc2c(CC(=O)O)c3ccccc3n2C1)S(=O)(=O)c1ccc(F)cc1,"cell-free assay, competition with immobilised ligand",1 µM,100
CCN1CCN(Cc2ccc(C(=O)Nc3ccc(C)c(Oc4ccc5c(c4)CC(=O)N5)c3)cc2C(F)(F)F)CC1,"binding, competition with immobilised ligand",1 µM,100
CNC(=O)Nc1ccc2c(c1)[C@@]1(CC2)OC(=O)N(CC(=O)N(Cc2ccc(F)cc2)[C@@H](C)C(F)(F)F)C1=O,"binding, competition with immobilised ligand",1 µM,67
O=C(NCC1CCOCC1)c1n[nH]cc1NC(=O)c1c(F)cccc1F,"binding, competition with immobilised ligand",1 µM,5.7
Cc1c(NC(=O)c2cc(C(N)=O)nc3cc(F)ccc23)c(C(F)(F)F)nn1Cc1ccc(C(C)(C)C)cc1,"cell-free assay, competition with immobilised ligand",1 µM,61
O=C(c1ccc(Nc2ncc(Cl)c(-c3cc4ccccc4s3)n2)cc1)N1CCC(N2CCCC2)CC1,"binding, competition with immobilised ligand",1 µM,57
